Assays:
[1] = Cytotoxicity against doxorubicin-resistant human Saos2 cells assessed as cell mortality at 0.1 to 5 ug/mL after 4 hrs by trypan blue staining-based flow cytometric analysis; conditions: saos-2, 4 h
Summary of the method: (§1)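 Trypan blue exclusion read by flow cytometry. Cells exposed to voacamine at 0.1, 1.0 or 5.0 μg/mL (in DMSO; DMSO-only cultures as extra control) for 4 or 24 h, resuspended in ice-cold PBS, stained with trypan blue (final 0.8 μM) and analysed at once; % dead cells. Three independent experiments, mean ± SD.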

[2] = Cytotoxicity against P-gp-deficient human Me30966 cells assessed as induction of morphological changes at 1 ug/mL by phase contrast microscopic analysis; format: ADME, cell-based
Summary of the method: (§2)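 Monolayers viewed by phase contrast microscopy against untreated controls. SAOS-2-DX given 1.0 μg/mL voacamine plus 1.0 μg/mL doxorubicin; Me30966 given 1.0 μg/mL voacamine plus 0.5 μg/mL doxorubicin.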

[3] = Cytotoxicity against human AG1522 cells assessed as cell mortality at 5 ug/mL after 24 hrs by trypan blue staining-based flow cytometric analysis; summary of the method: as §1
[4] = Cytotoxicity against human AG1522 cells assessed as cell mortality at 0.1 to 5 ug/mL after 4 hrs by trypan blue staining-based flow cytometric analysis; summary of the method: as §1
[5] = Cytotoxicity against wild type human Saos2 cells assessed as cell mortality at 0.1 to 5 ug/mL after 4 hrs by trypan blue staining-based flow cytometric analysis; conditions: saos-2, 4 h; summary of the method: as §1
[6] = Cytotoxicity against wild type human Saos2 cells assessed as cell mortality at 5 ug/mL after 24 hrs by trypan blue staining-based flow cytometric analysis; conditions: saos-2, 24 h; summary of the method: as §1
[7] = target: T1, ATP-dependent translocase ABCB1 (Homo sapiens, UniProt P08183); test: Inhibition of p-gp in doxorubicin-resistant human Saos2 cells assessed as intracellular doxorubicin distribution in nuclei at 1 ug/mL after 2 to 3 hrs by laser scanning confocal microscopic analysis; format: cell-based; conditions: saos-2
T1 sequence (P08183 whole entry): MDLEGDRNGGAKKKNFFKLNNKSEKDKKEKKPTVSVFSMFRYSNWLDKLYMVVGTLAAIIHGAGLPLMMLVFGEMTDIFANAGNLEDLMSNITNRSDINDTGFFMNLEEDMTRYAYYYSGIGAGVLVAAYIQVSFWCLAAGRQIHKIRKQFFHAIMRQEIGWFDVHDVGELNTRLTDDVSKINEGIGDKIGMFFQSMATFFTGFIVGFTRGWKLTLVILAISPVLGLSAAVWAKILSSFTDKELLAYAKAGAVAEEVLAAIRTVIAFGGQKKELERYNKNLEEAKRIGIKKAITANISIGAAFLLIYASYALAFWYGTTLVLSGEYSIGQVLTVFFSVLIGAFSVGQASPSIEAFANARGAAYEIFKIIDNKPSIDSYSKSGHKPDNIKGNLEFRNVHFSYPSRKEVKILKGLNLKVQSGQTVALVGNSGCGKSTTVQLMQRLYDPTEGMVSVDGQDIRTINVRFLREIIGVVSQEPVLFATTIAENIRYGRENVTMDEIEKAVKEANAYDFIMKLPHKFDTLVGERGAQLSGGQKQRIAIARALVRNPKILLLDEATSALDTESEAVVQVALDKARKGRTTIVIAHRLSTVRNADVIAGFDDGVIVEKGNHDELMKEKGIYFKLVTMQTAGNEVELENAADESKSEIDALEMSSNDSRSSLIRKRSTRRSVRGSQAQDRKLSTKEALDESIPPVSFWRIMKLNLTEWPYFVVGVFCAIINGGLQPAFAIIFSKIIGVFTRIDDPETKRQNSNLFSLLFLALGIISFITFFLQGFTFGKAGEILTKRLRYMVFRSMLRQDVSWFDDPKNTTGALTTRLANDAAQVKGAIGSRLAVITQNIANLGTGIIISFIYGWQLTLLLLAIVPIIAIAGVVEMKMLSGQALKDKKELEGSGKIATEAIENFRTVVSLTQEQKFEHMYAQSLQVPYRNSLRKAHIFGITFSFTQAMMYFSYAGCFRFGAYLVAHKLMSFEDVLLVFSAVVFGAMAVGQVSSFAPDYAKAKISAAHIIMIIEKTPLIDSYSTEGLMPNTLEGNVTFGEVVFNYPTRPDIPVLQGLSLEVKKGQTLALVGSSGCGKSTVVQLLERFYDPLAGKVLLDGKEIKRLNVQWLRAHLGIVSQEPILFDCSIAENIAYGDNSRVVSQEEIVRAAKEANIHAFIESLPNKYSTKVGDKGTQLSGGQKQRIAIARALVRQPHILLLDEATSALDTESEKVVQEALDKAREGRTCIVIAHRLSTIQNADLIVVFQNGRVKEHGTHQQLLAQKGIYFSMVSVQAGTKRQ
Summary of the method: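 Living SAOS-2-DX cells, with SAOS-2-WT for reference, treated with doxorubicin alone or with voacamine or cyclosporin A as in the flow cytometry uptake/efflux protocol. Intracellular, including nuclear, doxorubicin fluorescence located by laser scanning confocal microscopy.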

[8] = target: T1, ATP-dependent translocase ABCB1; test: Inhibition of p-gp in doxorubicin-resistant human Saos2 cells assessed as potentiation of doxorubicin-induced cytotoxicity by measuring cell survival at 1 ug/mL pretreated for 30 mins followed by 1 ug/mL doxorubicin addition measured after 72 hrs by MTT assay relative to doxorubicin-treated cell; format: cell-based; conditions: saos-2, 72 h
Summary of the method: (§3)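 MTT survival assay. Cells seeded 24 h beforehand (1 × 10^4 SAOS-2-DX or 5 × 10^3 Me30966 per well). Voacamine 0.5 or 1.0 μg/mL given alone or 30 min before doxorubicin (Me30966: 0.1 or 0.5 μg/mL; SAOS-2-DX: 0.5 or 1.0 μg/mL). Read at 24 h for Me30966 and 72 h for SAOS-2-DX. Three independent experiments, mean ± SD.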

P-gp (ABCB1) = P-gp (ABCB1) (Homo sapiens, UniProt P08183); test: Inhibition of p-gp in doxorubicin-resistant human Saos2 cells assessed as potentiation of doxorubicin-induced cytotoxicity by measuring cell survival at 1 ug/mL pretreated for 30 mins followed by 0.5 ug/mL doxorubicin addition measured after 72 hrs by MTT assay relative to doxorubicin-treated cell; format: cell-based, SAOS-2; conditions: probe doxorubicin, read-out: Survival; summary of the method: as §3
Chain of P-gp (ABCB1) (P08183 whole entry): as above

[9] = Cytotoxicity against doxorubicin-resistant human Saos2 cells assessed as cell mortality at 5 ug/mL after 24 hrs by trypan blue staining-based flow cytometric analysis; conditions: saos-2, 24 h; summary of the method: as §1
[10] = Cytotoxicity against P-gp-deficient human Me30966 cells assessed as effect on cell survival at 0.5 to 1 ug/mL pretreated for 30 mins followed by 1 ug/mL doxorubicin addition measured after 24 hrs by MTT assay relative to doxorubicin-treated cell; format: ADME, cell-based
[11] = Cytotoxicity against P-gp-deficient human Me30966 cells assessed as cell mortality at 0.1 to 5 ug/mL after 4 hrs by trypan blue staining-based flow cytometric analysis; format: ADME; summary of the method: as §1
[12] = target: T1, ATP-dependent translocase ABCB1; test: Inhibition of p-gp in doxorubicin-resistant human Saos2 cells assessed as potentiation of doxorubicin-induced cytotoxicity by measuring cell survival at 0.5 ug/mL pretreated for 30 mins followed by 1 ug/mL doxorubicin addition measured after 72 hrs by MTT assay relative to doxorubicin-treated cell; format: cell-based; conditions: saos-2, 72 h; summary of the method: as §3
[13] = Cytotoxicity against doxorubicin-resistant human Saos2 cells assessed as effect on cell survival up to 1 ug/mL after 72 hrs by MTT assay; format: cell-based; conditions: saos-2, 72 h; summary of the method: as §3
[14] = target: T1, ATP-dependent translocase ABCB1; test: Inhibition of p-gp in doxorubicin-resistant human Saos2 cells assessed as potentiation of doxorubicin-induced cytotoxicity by measuring cell survival at 0.5 ug/mL pretreated for 30 mins followed by 0.5 ug/mL doxorubicin addition measured after 72 hrs by MTT assay relative to doxorubicin-treated cell; format: cell-based; conditions: saos-2, 72 h; summary of the method: as §3
[15] = target: T1, ATP-dependent translocase ABCB1; test: Inhibition of p-gp in doxorubicin-resistant human Saos2 cells assessed as increase in intracellular doxorubicin retention at 1 ug/mL after 2 hrs by flow cytometric analysis; format: cell-based; conditions: saos-2, 2 h
Summary of the method: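 Efflux by flow cytometry. Cells loaded 1 h with 1.0 μg/mL doxorubicin, washed in PBS, then reincubated 2 h at 37 °C in drug-free medium with or without voacamine (1.0 μg/mL) or cyclosporin A (5.0 μM). Detached, resuspended in ice-cold PBS, analysed for retained doxorubicin fluorescence. Three independent experiments, mean ± SD.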

[16] = Cytotoxicity against P-gp-deficient human Me30966 cells assessed as cell mortality at 5 ug/mL after 24 hrs by trypan blue staining-based flow cytometric analysis; format: ADME; summary of the method: as §1
[17] = target: T1, ATP-dependent translocase ABCB1; test: Inhibition of p-gp in doxorubicin-resistant human Saos2 cells assessed as potentiation of 1 ug/mL doxorubicin-induced cytotoxicity by measuring induction of morphological changes at 1 ug/mL by phase contrast microscopic analysis; format: cell-based; conditions: saos-2; summary of the method: as §2
[18] = Cytotoxicity against doxorubicin-resistant human Saos2 cells assessed as induction of morphological changes at 1 ug/mL by phase contrast microscopic analysis; format: cell-based; conditions: saos-2; summary of the method: as §2
[19] = target: T1, ATP-dependent translocase ABCB1; test: Inhibition of p-gp in doxorubicin-resistant human Saos2 cells assessed as increase in doxorubicin uptake at 1 ug/mL after 3 hrs by flow cytometric analysis; format: cell-based; conditions: saos-2, 3 h
Summary of the method: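 Doxorubicin accumulation by flow cytometry. Osteosarcoma or melanoma cells exposed for 3 h to doxorubicin 1.0 μg/mL alone, with voacamine 1.0 μg/mL, or with cyclosporin A 5.0 μM (control). Cells detached with EDTA/trypsin (10^6 cells/mL), resuspended in ice-cold PBS, 488 nm excitation. Three independent experiments, mean ± SD.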

CC=C1CN(C)C2Cc3c([nH]c4ccccc34)C(c3cc4[nH]c5c(c4cc3OC)CCN3CC4CC(CC)C3C5(C(=O)OC)C4)CC1C2C(=O)OC (stereo not given) [VOACAMINE]
Toxic: Activity [3] | Activity [6] | Activity [9] | Activity [16]
50%: viability at 72 h, 1 ug/mL (P-gp (ABCB1))
Active: inhibition (INH) [7] | inhibition (INH) [8] | inhibition (INH) [12] | inhibition (INH) [14] | inhibition (INH) [15] | inhibition (INH) [17] | inhibition (INH) [19]
Non-toxic: Activity [1] | Activity [2] | Activity [4] | Activity [5] | Activity [10] | Activity [11] | Activity [13] | Activity [18]

Reference: ChEMBL document CHEMBL3259756 (J Nat Prod, 2014)
